The results in this text go back to paper PMC6374747 (Biochemistry, 2018).

One series concerns Human EBV-infected BLCs. Put plainly: Immunofluorescence microscopy of bioorthogonal peptides. Type of series: cell-based. As to conditions: for Intracellular aggregation in EBV-infected BLCs (within LC3 positive vesicles): 6.2 and 25 μM (also 3.1, 12.5 μM), 48 h, serum-free, CuAAC Alexa647-azide; for Aggregates in the absence of cells (CuAAC with Alexa647-azide): serum-free medium, no cells. The gist of the method:
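Human BSM EBV-lymphoblastoid cells (1.5 × 10^6/well) were incubated with peptide (6.25 or 25 μM; medium as control) in serum-free R0 medium at 37 °C. Cytospins (5 × 10^4 cells, 28g, 3 min) were air-dried, stored at −80 °C, and PFA-fixed. Staining: anti-LC3 1:20 overnight at 4 °C, then anti-mouse FITC 1:400. Peptide was detected by CuAAC (0.064 mM CuSO4, 0.038 mM ascorbate, 0.25 mM THPTA, AF647-azide 1:160, 100 mM Tris pH 8.0, 1 h, RT, dark). DAPI mounting; fluorescence microscopy.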

Series [1] deals with marmoset EBV-BLCs and co-culture with lymphocytes. Put plainly: FACS-based immunotoxicity assay. As to conditions: CellTrace-stained EBV-BLCs, 24 h, 30, 10, 3, 1 μg/mL tested. Format: cell-based, Callithrix jacchus. The gist of the method: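 EBV-BLCs were prestained with CellTrace for 20 min at RT and plated at 1 × 10^3 cells/well. Peptide (30, 10, 3, 1 μg/mL; medium as negative control) was added for 1 h at 37 °C, 5% CO2, in medium with 10% FCS. Freshly thawed axillary lymph node mononuclear cells from an EAE marmoset were then added at 1 × 10^5 cells/well for 24 h. Cells were stained with a live/dead marker and AnnexinV-APC, then fixed in 1% PFA/AnnexinV binding buffer. CellTrace+ and CellTrace– gates were each gated for AnnexinV and live/dead. Non-co-cultured lymphocytes served as control.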

Series [2] in a line: ThT fluorescence aggregation assay. Type of series: physicochemical. As to conditions: for Concentration at which amyloid-like aggregation was observed (ThT): pH 5.0, 20 mM NaOAc, 1–200 μM tested. The gist of the method:
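Peptide (199 μL; 200–1 μM at pH 5.0 in 20 mM NaOAc, or 200 μM in buffers of pH 3.0–7.0) was mixed with 1 μL ThT. Fluorescence was read at 37 °C (ex 444 nm, em 485 nm, 10 nm bandwidth) every 10 min for at least 15 h with gentle agitation. Signal was normalised to buffer plus ThT. Runs were done at least three times, each in triplicate; end point at 15 h.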

Series [3] in a line: Seeded nucleation ThT aggregation assay. Format: physicochemical. As to conditions: 40 μM peptide, 200 μL, pH 5.0; seeds of 5 or 7, 3–300 ng. An outline of the steps: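 Seeds were prepared by centrifuging aggregated peptide (20000g, 30 min) and homogenising the pellet in 20 mM NaOAc to an estimated 0.1 mg/mL. ThT fluorescence was followed at 37 °C (ex 444 nm, em 485 nm) in kinetic mode.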

Ends that are not written are not given here. Bounds are passed on as bounds.

As to MOG31-55(Pg_Cit46&Cit52) [Peptide 12], in the series with Human EBV-infected BLCs, the “Intracellular aggregation in EBV-infected BLCs (within LC3 positive vesicles)” value is reported as “large agglomerates” and the “Aggregates in the absence of cells (CuAAC with Alexa647-azide)” value was “large aggregates”. Also, the “Concentration giving increased level of apoptosis (Annexin V)” value in series [1] was greater than 1000 ng/mL.
On the same counts, the results for MOG31-55(Pg_Cit41&46) [Peptide 11] are “small spheres”, “large aggregates” and greater than 1000 ng/mL.
As for “MOG35-55(Arg3) (MEVGWYRPPFSRVVHLYRNGK-NH2; not fully specified; UniProt Q16653 64-84, looked up, fragment) [Peptide 1]”, the “Aggregation at any pH or any concentration tested (ThT)” value in series [2] (pH 3.0–7.0 at 200 μM, 1–200 μM at pH 5.0, 37 °C) was “did not show any aggregation”. Besides, the “Aggregation kinetics on seeding (ThT)” value in series [3] is on record as “no aggregation was observed”.
For the substance “MOG31-55(NArg3) (NATGMEVGWYRPPFSRVVHLYRNGK; UniProt Q16653 60-84, looked up, fragment) [Peptide 9]”, the “Aggregation of elongated MOG31–55 peptides (ThT)” value in series [2] (pH 5.0, 37 °C, 1–200 μM) is “Neither 9 nor 10 aggregated”.
On to MOG35-55(Cit41) [Peptide 2], for which the “Concentration at which amyloid-like aggregation was observed (ThT)” value in series [2] (37 °C) is greater than 4 µM.
Still for that read-out and setting: to MOG35-55(Cit41&Cit52) [Peptide 6] belongs “aggregation at all concentrations tested”.
MOG35-55(Cit46) [Peptide 3]: the “Concentration at which amyloid-like aggregation was observed (ThT)” value in series [2] (37 °C) is greater than 4 µM. In addition, the “Aggregation at a final concentration of 1 μM (ThT)” value in series [2] (pH 5.0, 37 °C) is on record as “but not at a final concentration of 1 μM”.
MOG35-55(Cit3) [Peptide 8]: in series [2] (200 μM, 37 °C), the “Aggregation at pH 6 compared to pH 5 (ThT)” value is listed as roughly 3 fold and the “Aggregation at pH 7 compared to pH 5 (ThT)” value was roughly 4 fold. Moreover, in series [2] (37 °C), the “Concentration at which amyloid-like aggregation was observed (ThT)” value was greater than 4 µM. Moreover, the “Aggregation at a final concentration of 1 μM (ThT)” value in series [2] (pH 5.0, 37 °C) is given as “but not at a final concentration of 1 μM”.
